This is one part of a sample in which hits are shown more often than they occur.
INS promoter act: TRM-6 insulin promoter activation. 130,000 tested, 0.81% active. activation, % at 2 µM. TRM-6 cells (human fetal islet line), insulin promoter eGFP reporter, imaging; plate-scaled: unstimulated 0, stimulated control 100;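 active = activation at 2 µM above a set limit, confirmed on inspection of the cell images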;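 also: share of cells whose green reporter signal exceeds an intensity cutoff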
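Assay system: TRM-6 insulin promoter–eGFP reporter cells / Input: 1,000 cells per well / Medium: Low-glucose (5.5 mM) medium with tamoxifen / Also added: tamoxifen inducer, 0.75 µM, in seeding medium / Timing: overnight tamoxifen, then two-day compound incubation at 37 °C / Signal: automated fluorescence imaging of paraformaldehyde-fixed, Hoechst-counterstained cells, green channel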
Starred values were filed as active, the others as inactive; [ ] = another dose, or the depositor's remark.

SMILES | INS promoter act
Cc1c(Cl)c([N+](=O)[O-])nn1CCCC(=O)NCCc1ccccc1 | 109
O=C(O)Cc1ccc(-n2cccc2)cc1 | -9
Cc1cc([N+](=O)[O-])c2c(c1C)C1C=CCC1C(c1ccccn1)N2 (configuration not stated) | -8
COc1cc(C(=O)N[C@H](C(=O)NC(C)C23CC4CC(CC(C4)C2)C3)C(C)C)cc(OC)c1OC (some centres not stated) | -3
Cc1ccccc1CSc1nccn1-c1ccccc1 | -3
CCc1nnc(NC(=O)c2ccc3c(c2)C(=O)N(C(C)(C)C)C3=O)s1 | -5
COC(=O)c1c(NC(=O)Cc2cccs2)sc(C(=O)NC2CCCCC2)c1C | 290
N#C/C(=N\Nc1cc(Cl)cc(Cl)c1)c1nnc2n1CCCCC2 | -3
CC(C)(C)NC(=O)c1cnn(-c2ccccc2)c1NC(=O)c1ccccc1 | 0
Clc1ccccc1N/N=C/c1ccc2c(c1)OCO2 | -64
CCCNCC1C(Oc2ccc(Cl)cc2)C(=O)N1c1ccccc1C (configuration not stated) | 0
Cn1c(=S)n(/N=C/c2ccc3c(c2)OCO3)c2ccccc21 | -8
CN=C(C)c1c(O)c2ccccc2oc1=O | 3
CCOC(=O)C1=C(CSc2nc(C)cc(C)c2C#N)OC(N)=C(C#N)C1c1ccccc1 (configuration not stated) | 3
O=C(c1cc2ccccc2oc1=O)N1CCN(c2ncccn2)CC1 | -79
C/C(=N\NC(=O)c1cccc(Cl)c1)c1cccc(NC(=O)C(C)C)c1 | 3
CCOC(=O)N1CCC(=NNc2ccnc3cc(Cl)ccc23)CC1 | 558*
O=C(NC(NC(=S)Nc1ccccc1C(=O)O)C(Cl)(Cl)Cl)c1cccc([N+](=O)[O-])c1 (configuration not stated) | 3
CCN(CC)C(=O)/C(=C\c1ccc(Br)cc1)NC(=O)c1ccccc1OC | -3
Nc1nc(CSc2nnnn2-c2ccccc2)nc(N2CCCc3ccccc32)n1 | 447*
COc1cc(NC(=O)CS(=O)(=O)c2ccccc2)cc(OC)c1OC | 381
CCOC(=O)C1=C(N)Oc2ccc3ccccc3c2C1c1cccnc1 (configuration not stated) | 564*
Cc1onc(-c2ccccc2Cl)c1C(=O)Nc1ccccc1N1CCOCC1 | 81*
CN(C)S(=O)(=O)c1cccc(NC(=S)NC(=O)C2CCCCC2)c1 | -8
O=C(NCC1CCCO1)NC1CCCCC1 (configuration not stated) | -7
SMILES | INS promoter act
Cc1ccc(C(=O)Cn2c(-c3ccccc3)noc2=O)cc1 | -7
Cc1nnc2c(Oc3ccccc3)nc3ccccc3n12 | 131*
O=C(NCCc1nnc2ccc(NCc3ccc(Cl)cc3)nn12)c1ccccc1 | 6
COc1ccc(OC)c(NC(=O)CNC(=O)Cn2c(C)cc3ccccc3c2=O)c1 | -10
O=C(CCC(=O)N1CCc2ccccc21)N1CCc2ccccc21 | 569*
COc1ccc2c(c1)C(=O)[C@@H](OC(=O)NCc1ccc3c(c1)OCO3)[C@H](c1ccc(OC)c(Br)c1)O2 | 0
Cc1ccc(S(=O)(=O)NCC(=O)OCC(=O)Nc2cccc(S(=O)(=O)NC3=NCCCCC3)c2)cc1 | -78
N#C/C(=C/c1ccncc1)c1nc2ccccc2s1 | 128
O=C(CCl)Nc1cccn2ncnc12 | -3
CCN1/C(=C/c2ccc3cc(C)ccc3[n+]2C)Sc2ccc3sccc3c21 | 376*
COC(=O)C1=C(C)N(C)C(=S)N(C)C1c1cccc(Br)c1 (configuration not stated) | -6
COc1cc(-c2nnc(Sc3ccc(C(F)(F)F)cc3[N+](=O)[O-])o2)cc(OC)c1OC | 3
Cc1nc2sc3c(c2c(=O)n1N)CCC3 | 0
Cc1ccc(NCC(O)C(O)C(O)CO)cc1C (configuration not stated) | 427*
Cc1ccccc1C(=O)Nc1ccccc1-n1cccc1 | 1
Cc1nn(Cc2ccc(C(=O)Nc3ccc(Br)c4cccnc34)o2)c(C)c1Br | 331
NC(=O)C1(N2CCCCC2)CCN(C(=O)CSc2nc3ccccc3o2)CC1 | 0
Cc1nc(SCCOc2ccccc2F)[nH]c(=O)c1Cc1ccccc1 | 0
CCOCCN1CCN(C(=O)CN2CCCC2=O)CC1 | 8
CN=C1SC(CC(=O)Nc2cc(Cl)ccc2Cl)C(=O)N1C (configuration not stated) | 9
Cn1c2ccccc2n2c(=O)c(=O)n(CC(=O)c3ccc(Cl)cc3)nc12 | 3
CCOc1ccccc1NC(=O)c1ccc(F)c(S(=O)(=O)N2CCC3(CC2)OCCO3)c1 | 0
CC(NC(=O)/C=C/c1ccco1)c1nc2ccccc2n1Cc1ccccc1F (configuration not stated) | 9
CN(c1ccccc1)c1ccc(/C=N/NC(=O)CC#N)cc1 | -4
CC[n+]1c(/C=C(\C)Nc2ccccc2)sc2ccccc21 | 8
SMILES | INS promoter act
COc1ccc2cc(Br)ccc2c1CC(=O)NC(C)(C)C | 0
Cc1ccc(OCC(=O)Nc2cc(S(=O)(=O)N3CCCCC3)ccc2C)c([N+](=O)[O-])n1 | -10
CCOC(=O)Cc1nnc(Nc2cccc(O)c2)c2ccccc12 | 3
COP(C)(=O)c1c(C)nn(-c2ccccc2)c1C (configuration not stated) | 84*
CCOC(=O)N1CCN(CCC(=O)Nc2cc([N+](=O)[O-])ccc2OC)CC1 | 331*
CC12CCC(C(=O)N(CC(O)CN3CCCCC3)C1=O)C2(C)C (configuration not stated) | -7
CCN(CC)C(=O)C(Cc1ccccc1)N1C(=O)c2ccccc2C1=O (configuration not stated) | 4
COc1ccc(NC(=O)C2=C(C)Nc3ncnn3C2c2ccccc2C(F)(F)F)c(OC)c1 (configuration not stated) | 403*
CNC(=O)CSc1nnnn1-c1cc(C)ccc1C | 0
Cc1onc(-c2ccccc2Cl)c1C(=O)Nc1cccc2nsnc12 | -77
CCN(CC)c1ccc(NC(=O)c2ccccc2)cc1S(=O)(=O)Nc1ccccc1OC | -5
FCCCOc1ccc(CN2CCN(c3ccccc3F)CC2)cc1 | -3
O=c1ccc(-c2ccc([N+](=O)[O-])cc2)nn1-c1ccccc1 | -6
Cc1nn(C(=O)c2ccccc2)c2c1C(=O)CC(C)(C)C2 | 28
Cc1ccc(C(=O)NCC(=O)NCC(=O)OCC(=O)c2cccs2)cc1 | 471*
CCc1ccc(NC(=O)c2noc3c2CCC3)cc1 | 8
CCCCN(C)C1=CC2=CC(=C(C#N)C#N)CCC2CC1 (configuration not stated) | 245*[fluoresces]
CCOC(=O)c1c(C)oc2ccc(NS(=O)(=O)c3ccc4c5c(cccc35)C(=O)N4)cc12 | 506*
CCCN(Cc1cc2cc(C)ccc2[nH]c1=O)C(=O)c1cccc(OC)c1 | 197*
COc1ccc(N(C(C)=O)S(=O)(=O)c2cccs2)cc1 | 506*
CCn1c(NC(=O)c2ccc(C)cc2)c2ccccc2nc1=O | -9
O=C(O)CCc1ccc(-c2cccs2)n1CC1CCCO1 (configuration not stated) | 133
CC(NS(=O)(=O)c1ccccc1)C(N)=O (configuration not stated) | 14

Bioassay records deposited in PubChem BioAssay by Columbia University Molecular Screening Center.
